Experimental data from ChEMBL document CHEMBL1148376, “Synthesis, monoamine transporter binding properties, and behavioral pharmacology of a series of 3beta-(substituted phenyl)-2beta-(3'-substituted isoxazol-5-yl)tropanes” (J Med Chem, 2004).
The source made the active and inactive calls. The calls are words filed in the database; no cut-off is given here.

Key:
[1] = test system: Mus musculus; assay: Percent change from vehicle in locomotor activity in mice at 17 mg/kg (ip) in 2 h; assay type: functional
[2] = test system: Mus musculus; assay: Percent change from vehicle in locomotor activity in mice at 5.6 mg/kg (ip) in 3 h; assay type: functional
[3] = test system: Rattus norvegicus; assay: Drug discrimination effect of compound in rats, expressed as percent of rats choosing the cocaine lever at dose 5.6 mg/kg (ip); assay type: functional
[4] = test system: Mus musculus; assay: Percent change from vehicle in locomotor activity in mice at 56 mg/kg (ip) in 2 h; assay type: functional
[5] = test system: Rattus norvegicus; assay: Drug discrimination effect of compound in rats, expressed as percent of rats choosing the cocaine lever at dose 1 mg/kg (ip); assay type: functional
[6] = test system: Rattus norvegicus; assay: Drug discrimination effect of compound in rats, expressed as percent of rats choosing the cocaine lever at dose 1.7 mg/kg (ip); assay type: functional
[7] = test system: Mus musculus; assay: Percent change from vehicle in locomotor activity in mice at 17 mg/kg (ip) in 4 h; assay type: functional
[8] = species on record: Mus musculus; assay: Effective dose for locomotor activity in mice in the peak hour.; assay type: functional
[9] = test system: Mus musculus; assay: Percent change from vehicle in locomotor activity in mice at 17 mg/kg (ip) in 1 h; assay type: functional
[10] = test system: Rattus norvegicus; assay: Drug discrimination effect of compound in rats, expressed as percent of rats choosing the cocaine lever at dose 10 mg/kg (ip); assay type: functional
[11] = test system: Mus musculus; assay: Percent change from vehicle in locomotor activity in mice at 56 mg/kg (ip) in 4 h; assay type: functional
[12] = test system: Rattus norvegicus; assay: Effective dose for drug discrimination effect in rat (ip); assay type: functional
Procedure, shortened: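 Cocaine-trained rat drug discrimination, FR10, 10-min sessions. Compound in 0.5% methyl cellulose given ip 15 min before session, usually to 7-8 rats per dose. Doses were raised from ≤20% to ≥80% cocaine-lever choice, capped at 30 mg/kg, >50% loss of pressing, or side effects.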

[13] = test system: Mus musculus; assay: Percent change from vehicle in locomotor activity in mice at 56 mg/kg (ip) in 1 h; assay type: functional
[14] = test system: Mus musculus; assay: Percent change from vehicle in locomotor activity in mice at 5.6 mg/kg (ip) in 4 h; assay type: functional
[15] = test system: Mus musculus; assay: Percent change from vehicle in locomotor activity in mice at 17 mg/kg (ip) in 3 h; assay type: functional
[16] = test system: Mus musculus; assay: Percent change from vehicle in locomotor activity in mice at 5.6 mg/kg (ip) in 2 h; assay type: functional
[17] = test system: Mus musculus; assay: Percent change from vehicle in locomotor activity in mice at 5.6 mg/kg (ip) in 1 h; assay type: functional
[18] = test system: Rattus norvegicus; assay: Drug discrimination effect of compound in rats, expressed as percent of rats choosing the cocaine lever at dose 3 mg/kg (ip); assay type: functional
[19] = test system: Mus musculus; assay: Percent change from vehicle in locomotor activity in mice at 56 mg/kg (ip) in 3 h; assay type: functional
[20] = test system: Mus musculus; assay: Percent change from vehicle in locomotor activity in mice at 10 mg/kg (ip) in 1 h; assay type: functional
[21] = test system: Mus musculus; assay: Percent change from vehicle in locomotor activity in mice at 0.3 mg/kg (ip) in 1 h; assay type: functional
[22] = test system: Mus musculus; assay: Percent change from vehicle in locomotor activity in mice at 10 mg/kg (ip) in 3 h; assay type: functional
[23] = test system: Mus musculus; assay: Percent change from vehicle in locomotor activity in mice at 10 mg/kg (ip) in 2 h; assay type: functional
[24] = test system: Rattus norvegicus; assay: Drug discrimination effect of compound in rats, expressed as percent of rats choosing the cocaine lever at dose 17 mg/kg (ip); assay type: functional
[25] = test system: Mus musculus; assay: Percent change from vehicle in locomotor activity in mice at 10 mg/kg (ip) in 4 h; assay type: functional
[26] = test system: Mus musculus; assay: Percent change in locomotor activity in mice at 3 mg/kg i.p. in 1 h.; assay type: functional; details: route intraperitoneal
Procedure, shortened: (§1)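 Mice habituated 1/2 h to photocell activity chambers, then injected ip with compound homogenized in 0.5% methyl cellulose (10 mL/kg); vehicle controls; N = 5 or 6 per dose. Photobeam interruptions recorded in 10-min bins for 4 h, grouped into 1-h bins; one-way ANOVA with Newman-Keuls post hoc test (p < 0.05).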

[27] = test system: Mus musculus; assay: Percent change locomotor activity in mice at 1 mg/kg i.p. in 3 h.; assay type: functional; details: route intraperitoneal; procedure, shortened: as §1
[28] = test system: Mus musculus; assay: Percent change from vehicle in locomotor activity in mice at 30 mg/kg (ip) in 2 h; assay type: functional
[29] = test system: Mus musculus; assay: Percent change in locomotor activity in mice at 1 mg/kg i.p. in 4 h.; assay type: functional; details: route intraperitoneal; procedure, shortened: as §1
[30] = test system: Mus musculus; assay: Percent change from vehicle in locomotor activity in mice at 30 mg/kg (ip) in 3 h; assay type: functional
[31] = target: Sodium-dependent dopamine transporter (Rattus norvegicus, UniProt P23977); assay: Inhibitory concentration required to inhibit dopamine transporter DAT was determined by using [3H]WIN-35428 radioligand
Procedure, shortened: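 Competition binding at the DAT with 0.5 nM [3H]WIN35,428 (final concentration). Other procedures follow earlier published methods.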

[32] = test system: Mus musculus; assay: Percent change from vehicle in locomotor activity in mice at 0.3 mg/kg (ip) in 3 h; assay type: functional
[33] = test system: Mus musculus; assay: Percent change from vehicle in locomotor activity in mice at 30 mg/kg (ip) in 1 h; assay type: functional
[34] = test system: Mus musculus; assay: Percent change in locomotor activity in mice at 1 mg/kg i.p. in 2 h.; assay type: functional; details: route intraperitoneal; procedure, shortened: as §1
[35] = test system: Mus musculus; assay: Percent change from vehicle in locomotor activity in mice at 0.3 mg/kg (ip) in 4 h; assay type: functional
[36] = test system: Mus musculus; assay: Percent change from vehicle in locomotor activity in mice at 30 mg/kg (ip) in 4 h; assay type: functional
[37] = test system: Mus musculus; assay: Percent change in locomotor activity in mice at 3 mg/kg i.p. in 4 h.; assay type: functional; details: route intraperitoneal; procedure, shortened: as §1
[38] = test system: Mus musculus; assay: Percent change in locomotor activity in mice at 1 mg/kg i.p. in 1 h.; assay type: functional; details: route intraperitoneal
[39] = test system: Rattus norvegicus; assay: Drug discrimination effect of compound in rats, expressed as percent of rats choosing the cocaine lever at dose 30 mg/kg (ip); assay type: functional
[40] = test system: Mus musculus; assay: Percent change in locomotor activity in mice at 3 mg/kg i.p. in 2 h.; assay type: functional; details: route intraperitoneal; procedure, shortened: as §1
[41] = target: Sodium-dependent serotonin transporter (Rattus norvegicus, UniProt P31652); assay: Inhibitory concentration required to inhibit serotonin transporter 5-HTT was determined by using [3H]paroxetine radioligand
Procedure, shortened: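 Competition binding at the 5-HTT with 0.2 nM [3H]paroxetine (final concentration). Other procedures follow earlier published methods.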

[42] = species on record: Mus musculus; assay: Effective dose was evaluated for locomotor activity in mice in the peak hour; No stimulation; assay type: functional, organism-based
[43] = test system: Mus musculus; assay: Percent change from vehicle in locomotor activity in mice at 0.3 mg/kg (ip) in 2 h; assay type: functional
[44] = target: Norepinephrine transporter (Rattus norvegicus, UniProt Q9WTR4); assay: Binding affinity towards norepinephrine transporter was determined by using [3H]nisoxetine radioligand
Procedure, shortened: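 Competition binding at the NET with 0.5 nM [3H]nisoxetine (final concentration). Other procedures follow earlier published methods.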

[45] = test system: Mus musculus; assay: Percent change in locomotor activity in mice at 3 mg/kg i.p. in 3 h.; assay type: functional; details: route intraperitoneal; procedure, shortened: as §1

Sodium-dependent dopamine transporter, sequence (P23977 whole entry): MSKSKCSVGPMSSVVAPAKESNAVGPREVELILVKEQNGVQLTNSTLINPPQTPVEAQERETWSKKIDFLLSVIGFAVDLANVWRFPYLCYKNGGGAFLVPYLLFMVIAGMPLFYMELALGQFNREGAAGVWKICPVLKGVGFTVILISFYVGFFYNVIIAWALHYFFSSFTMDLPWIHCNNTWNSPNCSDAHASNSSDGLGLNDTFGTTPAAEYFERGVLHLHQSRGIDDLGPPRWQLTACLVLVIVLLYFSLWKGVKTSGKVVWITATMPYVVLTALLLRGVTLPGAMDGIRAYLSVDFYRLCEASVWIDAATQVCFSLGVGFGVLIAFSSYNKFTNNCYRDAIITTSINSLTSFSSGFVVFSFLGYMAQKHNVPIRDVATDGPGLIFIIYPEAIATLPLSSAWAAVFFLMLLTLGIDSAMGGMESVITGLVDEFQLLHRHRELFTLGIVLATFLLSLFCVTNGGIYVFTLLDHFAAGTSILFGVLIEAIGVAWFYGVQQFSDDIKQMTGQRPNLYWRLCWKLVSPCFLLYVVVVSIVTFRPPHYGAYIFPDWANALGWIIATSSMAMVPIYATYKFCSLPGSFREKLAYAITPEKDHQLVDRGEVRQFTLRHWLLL
Sodium-dependent serotonin transporter, sequence (P31652 whole entry): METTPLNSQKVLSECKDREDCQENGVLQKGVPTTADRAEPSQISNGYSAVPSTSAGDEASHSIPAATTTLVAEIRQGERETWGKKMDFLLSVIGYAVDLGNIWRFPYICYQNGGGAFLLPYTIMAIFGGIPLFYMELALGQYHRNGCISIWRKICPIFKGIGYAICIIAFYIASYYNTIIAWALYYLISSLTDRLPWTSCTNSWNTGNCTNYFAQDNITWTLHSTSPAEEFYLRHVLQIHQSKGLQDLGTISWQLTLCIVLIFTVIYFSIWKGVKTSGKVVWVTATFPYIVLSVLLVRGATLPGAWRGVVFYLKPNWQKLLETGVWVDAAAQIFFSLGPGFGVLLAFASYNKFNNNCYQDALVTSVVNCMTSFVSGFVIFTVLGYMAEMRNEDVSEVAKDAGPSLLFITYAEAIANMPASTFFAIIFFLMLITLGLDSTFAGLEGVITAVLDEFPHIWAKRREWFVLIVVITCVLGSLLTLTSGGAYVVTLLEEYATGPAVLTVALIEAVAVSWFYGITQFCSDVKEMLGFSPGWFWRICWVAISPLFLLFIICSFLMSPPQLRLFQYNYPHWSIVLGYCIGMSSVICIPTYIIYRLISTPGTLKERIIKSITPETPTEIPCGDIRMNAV
Norepinephrine transporter, sequence (Q9WTR4 whole entry): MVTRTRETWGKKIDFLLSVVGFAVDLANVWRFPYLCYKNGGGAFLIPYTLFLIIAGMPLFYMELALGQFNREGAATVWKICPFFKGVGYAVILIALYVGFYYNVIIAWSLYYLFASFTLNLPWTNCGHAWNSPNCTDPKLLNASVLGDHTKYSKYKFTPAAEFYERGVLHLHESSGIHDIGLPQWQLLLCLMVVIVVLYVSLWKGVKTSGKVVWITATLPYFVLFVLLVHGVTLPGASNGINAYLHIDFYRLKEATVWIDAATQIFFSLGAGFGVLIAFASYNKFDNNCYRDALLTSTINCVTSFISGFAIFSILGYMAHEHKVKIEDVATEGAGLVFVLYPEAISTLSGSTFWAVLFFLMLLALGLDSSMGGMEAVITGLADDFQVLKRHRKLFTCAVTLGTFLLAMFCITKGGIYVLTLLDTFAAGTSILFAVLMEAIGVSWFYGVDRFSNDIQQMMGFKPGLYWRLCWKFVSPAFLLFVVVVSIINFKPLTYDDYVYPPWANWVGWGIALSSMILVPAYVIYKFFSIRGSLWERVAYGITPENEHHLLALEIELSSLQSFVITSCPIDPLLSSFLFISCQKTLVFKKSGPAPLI

Q: For `COC(=O)[C@@H]1C2CC[C@@H](C[C@@H]1OC(=O)c1ccccc1)N2C` (single isomer, unassigned) [COCAINE], which Change [1] is on record?
A: -7%

Q: And the Change [2]?
A: -53%

Q: What about the Drug discrimination effect [3] of the same compound?
A: 82%

Q: What about the Change [4] of the same compound?
A: 201%

Q: What about the Drug discrimination effect [5] of the same compound?
A: 21%

Q: What about the Drug discrimination effect [6] of the same compound?
A: 32%

Q: What about the Change [7] of the same compound?
A: -26%

Q: What about the ED50 [8] of the same compound?
A: 18.8 mg/kg

Q: What about the Change [9] of the same compound?
A: 179%

Q: What about the Drug discrimination effect [10] of the same compound?
A: 97%

Q: And the Change [11]?
A: -24%

Q: And the ED50 [12]?
A: 2.64 mg/kg

Q: And the Change [13]?
A: 452%

Q: And the Change [14]?
A: -1%

Q: What about the Change [15] of the same compound?
A: -53%

Q: What about the Change [16] of the same compound?
A: -26%

Q: And the Change [17]?
A: 5%

Q: What about the Drug discrimination effect [18] of the same compound?
A: 59%

Q: And the Change [19]?
A: -47%

Q: What does the source list for `Cc1ccc(-c2cc(C3C(c4ccc(C)cc4)CC4CCC3N4C)on2)cc1` (configuration not stated)?
A: Change [20]: -30%; Change [21]: -17%; Change [22]: -38%; Change [23]: 34%; Drug discrimination effect [24]: 33%; Change [25]: -7%; Change [26]: 1%; Change [27]: 76%; Change [28]: -26%; Change [29]: -30%; Drug discrimination effect [10]: 0%; Change [30]: -37%; IC50 [31]: 0.013 µM; Change [32]: 102%; Change [33]: -19%; Change [34]: -6%; Change [35]: -48%; Change [36]: -43%; Change [37]: 29%; Change [38]: -5%; Drug discrimination effect [39]: 67%; Change [40]: 10%; IC50 [41]: > 100 µM; Drug discrimination effect [18]: 0%; ED50 [42]: inactive; Change [43]: 60%; IC50 [44]: > 100 µM; Change [45]: 73%
